Measurements reported in ChEMBL document CHEMBL1269001, “Design, synthesis and biological evaluation of quinoline amide derivatives as novel VEGFR-2 inhibitors” (Bioorg Med Chem Lett, 2010).

Columns and labels:
[1] = molecular target: Vascular endothelial growth factor receptor 2 (Homo sapiens, UniProt P35968); assay: Inhibition of VEGFR2
HUVEC [2] = assay: Inhibition of […]-induced proliferation in HUVEC cells assessed as BrdU incorporation by ELISA; assay type: functional, cell-based; details: Homo sapiens
Summary of the method: (§1)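 HUVEC were seeded in 5% FBS medium on type 1 collagen-coated plates and incubated overnight at 37 °C, 5% CO₂. The medium was replaced with inhibitor at various concentrations in serum-free medium. Cells were incubated a further 72 h, with BrdU added during the last 18–24 h. Incorporation was read by ELISA.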

HUVEC [3] = assay: Inhibition of VEGF-induced proliferation in HUVEC cells assessed as BrdU incorporation by ELISA; assay type: functional, cell-based; details: Homo sapiens; summary of the method: as §1

Vascular endothelial growth factor receptor 2, sequence (P35968 whole entry): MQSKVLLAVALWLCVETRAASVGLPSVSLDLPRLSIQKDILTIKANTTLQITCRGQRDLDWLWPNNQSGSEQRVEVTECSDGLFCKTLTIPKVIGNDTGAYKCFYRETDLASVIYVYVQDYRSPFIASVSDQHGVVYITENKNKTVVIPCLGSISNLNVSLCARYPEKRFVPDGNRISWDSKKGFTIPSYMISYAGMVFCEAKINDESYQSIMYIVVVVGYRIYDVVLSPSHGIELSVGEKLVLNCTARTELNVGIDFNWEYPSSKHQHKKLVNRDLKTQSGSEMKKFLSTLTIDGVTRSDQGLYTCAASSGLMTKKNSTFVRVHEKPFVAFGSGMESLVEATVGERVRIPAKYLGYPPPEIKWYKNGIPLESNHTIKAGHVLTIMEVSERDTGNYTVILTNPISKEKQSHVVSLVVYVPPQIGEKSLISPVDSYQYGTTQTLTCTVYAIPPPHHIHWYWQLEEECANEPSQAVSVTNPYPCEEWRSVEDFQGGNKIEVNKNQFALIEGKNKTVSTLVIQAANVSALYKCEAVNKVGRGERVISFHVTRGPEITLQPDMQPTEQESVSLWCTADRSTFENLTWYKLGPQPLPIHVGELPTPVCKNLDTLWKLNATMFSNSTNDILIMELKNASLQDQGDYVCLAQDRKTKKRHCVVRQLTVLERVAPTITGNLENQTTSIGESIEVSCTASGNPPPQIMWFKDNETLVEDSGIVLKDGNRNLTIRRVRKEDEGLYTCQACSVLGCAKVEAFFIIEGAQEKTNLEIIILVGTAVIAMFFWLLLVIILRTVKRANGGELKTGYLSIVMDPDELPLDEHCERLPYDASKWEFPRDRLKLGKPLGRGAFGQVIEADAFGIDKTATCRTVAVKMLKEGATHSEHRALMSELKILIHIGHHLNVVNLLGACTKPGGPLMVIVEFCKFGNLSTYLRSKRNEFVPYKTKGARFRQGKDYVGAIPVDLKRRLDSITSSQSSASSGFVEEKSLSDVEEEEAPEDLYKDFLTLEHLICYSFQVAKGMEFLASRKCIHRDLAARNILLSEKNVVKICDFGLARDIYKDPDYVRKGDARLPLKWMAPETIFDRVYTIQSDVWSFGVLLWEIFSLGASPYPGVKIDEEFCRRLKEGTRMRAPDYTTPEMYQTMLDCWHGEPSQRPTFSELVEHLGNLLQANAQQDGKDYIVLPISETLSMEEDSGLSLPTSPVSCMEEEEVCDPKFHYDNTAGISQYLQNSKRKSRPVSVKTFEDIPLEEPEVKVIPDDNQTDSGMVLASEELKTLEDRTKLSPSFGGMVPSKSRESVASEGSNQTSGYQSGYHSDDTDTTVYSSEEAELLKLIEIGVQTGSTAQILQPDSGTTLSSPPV

IC50 [1] | Structure (SMILES) | IC50 (HUVEC [2]) | IC50 (HUVEC [3])
135 nM | O=C(Nc1cccc2cccnc12)c1ccccc1 | 1160 nM | 72.4 nM
125 nM | O=C(Nc1cccc2cccnc12)c1ccc(Cl)cc1 | 220 nM | 15.2 nM
23.6 nM | O=C(Nc1cccc2cccnc12)c1ccccc1Cl | 1150 nM | 123 nM
84.9 nM | O=C(Nc1cccc2cccnc12)c1ccc(Cl)nc1 | 560 nM | 141 nM
209 nM | O=C(Nc1cccc2cccnc12)c1cncc(Br)c1 | 346 nM | 211 nM
107 nM | O=C(Nc1cnc2ccccc2c1)c1ccccc1 | 68 nM | 78.9 nM
88.5 nM | O=C(Nc1cnc2ccccc2c1)c1cncc(Br)c1 | 1140 nM | 59.5 nM
113 nM | O=C(Nc1cccc2cccnc12)c1ccc([N+](=O)[O-])cc1 | 450 nM | 46.7 nM
16.5 nM | O=C(Nc1cccc2cccnc12)c1cccc([N+](=O)[O-])c1 | 210 nM | 15.8 nM
3.8 nM | O=C(Nc1cccc2cccnc12)c1cc(Cl)ccc1O | 110 nM | 5.5 nM
9.6 nM | Cc1ccc(C(=O)Nc2cccc3cccnc23)c(O)c1 | 45 nM | 19.8 nM
26.5 nM | Cc1cccc(C(=O)Nc2cccc3cccnc23)c1O | 1140 nM | 26.3 nM
5.5 nM | O=C(Nc1cccc2cccnc12)c1cc(Br)cnc1O | 560 nM | 12.9 nM
13.5 nM | Cc1cnc(O)c(C(=O)Nc2cccc3cccnc23)c1 | 1150 nM | 13.6 nM
28.4 nM | Cc1cccc(C(=O)Nc2cnc3ccccc3c2)c1Br | 660 nM | 11.6 nM
326 nM | Cc1cc(Cl)cc(C(=O)Nc2cnc3ccccc3c2)c1 | 560 nM | 76.3 nM
32.4 nM | O=C(Nc1cnc2ccccc2c1)c1cc(Br)cc(Br)c1O | 240 nM | 18.9 nM
72.8 nM | O=C(Nc1cnc2ccccc2c1)c1cccc(Cl)c1O | 340 nM | 28.4 nM
12.4 nM | Cc1cc(Br)cc(C(=O)Nc2cnc3ccccc3c2)c1O | 470 nM | 18.9 nM
23.4 nM | O=C(Nc1cnc2ccccc2c1)c1cc(Cl)cnc1Br | 1240 nM | 58.9 nM
102 nM | Cc1cnc(Cl)c(C(=O)Nc2cnc3ccccc3c2)c1 | 885 nM | 77.6 nM
113 nM | Cc1cc(Br)cc(C(=O)Nc2cnc3ccccc3c2)c1 | 720 nM | 89.6 nM
32.7 nM | O=C(Nc1cnc2ccccc2c1)c1cc(Cl)c(O)nc1O | 460 nM | 14.5 nM
25.5 nM | Cc1cccc(C(=O)Nc2cnc3ccccc3c2)c1O | 780 nM | 35.7 nM
